Measured values taken from ChEMBL document CHEMBL1136924 (J Med Chem, 2009).
Active and inactive are the calls of the source. The rule behind the calls is not given here.

Assays:
D(1A) dopamine receptor = D(1A) dopamine receptor (Rattus norvegicus, UniProt P18901); assay: Displacement of [3H]SCH-23390 from dopamine D1 receptor in rat striatum
[1] = target: 5-hydroxytryptamine receptor 2A (Rattus norvegicus, UniProt P14842); assay: Displacement of [3H]ketanserin from 5HT2A receptor in rat cortex
Chain of 5-hydroxytryptamine receptor 2A (P14842 whole entry): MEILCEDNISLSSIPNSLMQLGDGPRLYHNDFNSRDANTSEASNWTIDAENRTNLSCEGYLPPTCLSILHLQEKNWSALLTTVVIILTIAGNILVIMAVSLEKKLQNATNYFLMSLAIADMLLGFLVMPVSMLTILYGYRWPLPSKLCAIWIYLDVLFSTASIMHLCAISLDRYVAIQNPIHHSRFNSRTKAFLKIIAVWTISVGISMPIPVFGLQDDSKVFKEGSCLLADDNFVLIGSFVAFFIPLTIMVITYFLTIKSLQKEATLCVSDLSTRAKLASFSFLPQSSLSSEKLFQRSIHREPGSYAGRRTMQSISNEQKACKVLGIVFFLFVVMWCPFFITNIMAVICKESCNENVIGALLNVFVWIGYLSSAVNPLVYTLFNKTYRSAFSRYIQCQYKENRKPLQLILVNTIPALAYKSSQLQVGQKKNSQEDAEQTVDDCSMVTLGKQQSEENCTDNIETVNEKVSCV

[2] = target: T1, 5-hydroxytryptamine receptor 3A (Cavia porcellus) (UniProt O70212); assay: Agonist activity at 5HT3 receptor in guinea pig thoracic aorta assessed as positive contractility potency at 100 uM; type: functional, tissue-based
T1 sequence (whole entry): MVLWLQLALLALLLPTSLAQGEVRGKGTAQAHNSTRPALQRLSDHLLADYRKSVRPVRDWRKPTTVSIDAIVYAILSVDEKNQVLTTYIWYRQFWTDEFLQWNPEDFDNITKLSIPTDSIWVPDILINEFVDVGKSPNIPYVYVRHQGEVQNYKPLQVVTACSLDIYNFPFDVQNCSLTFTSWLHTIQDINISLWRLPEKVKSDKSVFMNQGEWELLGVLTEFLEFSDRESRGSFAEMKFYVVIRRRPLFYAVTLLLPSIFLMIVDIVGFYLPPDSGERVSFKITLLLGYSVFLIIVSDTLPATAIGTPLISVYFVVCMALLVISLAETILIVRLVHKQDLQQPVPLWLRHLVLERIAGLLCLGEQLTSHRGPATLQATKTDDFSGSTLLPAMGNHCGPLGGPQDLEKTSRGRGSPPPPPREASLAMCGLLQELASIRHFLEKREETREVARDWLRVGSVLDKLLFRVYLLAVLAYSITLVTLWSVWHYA
How it was run: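 Guinea pig aortic helicoidal strips in PSS at 35 °C, aerated, under 1 g resting force, washed every 20 min for 1 h. Compounds added cumulatively 0.1-100 µM (DMSO vehicle); isometric contraction recorded.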

[3] = target: Muscarinic acetylcholine receptor; assay: Displacement of [3H]QNB from muscarinic receptor in rat cortex
D(2) dopamine receptor = D(2) dopamine receptor (Rattus norvegicus, UniProt P61169); assay: Displacement of [3H]spiperone from dopamine D2 receptor in rat striatum
Chain of D(2) dopamine receptor (P61169 whole entry): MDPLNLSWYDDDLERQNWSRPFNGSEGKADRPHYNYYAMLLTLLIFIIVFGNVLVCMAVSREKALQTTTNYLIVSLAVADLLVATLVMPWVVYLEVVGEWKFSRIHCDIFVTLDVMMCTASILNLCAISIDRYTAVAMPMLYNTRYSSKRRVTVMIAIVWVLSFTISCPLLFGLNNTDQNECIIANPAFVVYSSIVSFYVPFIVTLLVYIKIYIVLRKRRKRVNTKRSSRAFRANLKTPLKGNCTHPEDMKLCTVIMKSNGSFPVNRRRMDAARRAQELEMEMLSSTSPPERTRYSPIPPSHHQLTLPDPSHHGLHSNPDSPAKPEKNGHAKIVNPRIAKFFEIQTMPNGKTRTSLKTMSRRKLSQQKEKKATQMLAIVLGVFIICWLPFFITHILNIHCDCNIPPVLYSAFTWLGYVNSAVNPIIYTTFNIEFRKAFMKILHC

[4] = target: 5-hydroxytryptamine receptor 4 (Cavia porcellus, UniProt O70528); assay: Displacement of [3H]GR-113808 from 5HT4 receptor in guinea pig striatum
Chain of 5-hydroxytryptamine receptor 4 (O70528 whole entry): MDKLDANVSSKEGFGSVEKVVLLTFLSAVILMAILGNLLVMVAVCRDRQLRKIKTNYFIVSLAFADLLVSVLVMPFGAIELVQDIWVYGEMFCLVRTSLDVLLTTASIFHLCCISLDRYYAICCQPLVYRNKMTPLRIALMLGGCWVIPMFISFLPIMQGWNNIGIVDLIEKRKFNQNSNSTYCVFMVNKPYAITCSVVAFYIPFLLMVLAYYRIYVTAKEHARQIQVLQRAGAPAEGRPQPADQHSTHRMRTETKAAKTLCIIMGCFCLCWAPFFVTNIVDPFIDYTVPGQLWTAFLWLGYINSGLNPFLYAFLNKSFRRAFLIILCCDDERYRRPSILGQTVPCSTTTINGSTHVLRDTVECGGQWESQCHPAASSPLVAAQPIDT

[5] = target: T2, Alpha-2A adrenergic receptor (Rattus norvegicus, UniProt P22909); assay: Displacement of [3H]RX821002 from adrenergic alpha2 receptor in rat cortex
T2 sequence (P22909 whole entry): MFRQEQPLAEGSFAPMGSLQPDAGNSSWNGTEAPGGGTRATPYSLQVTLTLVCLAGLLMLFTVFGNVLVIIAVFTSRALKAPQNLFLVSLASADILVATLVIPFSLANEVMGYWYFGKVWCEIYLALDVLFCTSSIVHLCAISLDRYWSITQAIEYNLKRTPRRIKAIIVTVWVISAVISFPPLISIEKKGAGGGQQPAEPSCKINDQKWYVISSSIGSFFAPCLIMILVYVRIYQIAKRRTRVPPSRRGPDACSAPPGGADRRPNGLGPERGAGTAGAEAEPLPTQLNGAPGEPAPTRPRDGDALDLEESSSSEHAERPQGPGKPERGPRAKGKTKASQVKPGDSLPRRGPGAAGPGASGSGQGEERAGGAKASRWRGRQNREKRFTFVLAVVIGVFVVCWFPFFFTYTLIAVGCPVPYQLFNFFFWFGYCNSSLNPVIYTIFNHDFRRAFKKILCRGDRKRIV

[6] = target: T3, 5-hydroxytryptamine receptor 3A (Rattus norvegicus, UniProt P35563); assay: Displacement of [3H]LY278584 from 5HT3 receptor in rat cortical homogenate
T3 sequence (P35563 whole entry): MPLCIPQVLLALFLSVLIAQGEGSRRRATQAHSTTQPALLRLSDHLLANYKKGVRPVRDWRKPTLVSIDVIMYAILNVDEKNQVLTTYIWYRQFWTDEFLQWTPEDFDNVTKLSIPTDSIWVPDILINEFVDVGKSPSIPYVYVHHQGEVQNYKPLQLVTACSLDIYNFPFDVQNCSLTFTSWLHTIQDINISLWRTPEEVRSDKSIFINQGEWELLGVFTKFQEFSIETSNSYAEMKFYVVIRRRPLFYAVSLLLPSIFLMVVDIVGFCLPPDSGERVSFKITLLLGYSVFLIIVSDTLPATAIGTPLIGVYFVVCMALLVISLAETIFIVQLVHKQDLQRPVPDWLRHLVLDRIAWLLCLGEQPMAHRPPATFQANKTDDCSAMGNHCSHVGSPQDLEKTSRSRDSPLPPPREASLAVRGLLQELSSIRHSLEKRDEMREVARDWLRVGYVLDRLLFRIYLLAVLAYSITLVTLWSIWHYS

[7] = target: T4, 5-hydroxytryptamine receptor 1A (Rattus norvegicus, UniProt P19327); assay: Displacement of [3H]8-OHDPAT from 5HT1A receptor in rat hippocampus; type: tissue-based
T4 sequence (P19327 whole entry): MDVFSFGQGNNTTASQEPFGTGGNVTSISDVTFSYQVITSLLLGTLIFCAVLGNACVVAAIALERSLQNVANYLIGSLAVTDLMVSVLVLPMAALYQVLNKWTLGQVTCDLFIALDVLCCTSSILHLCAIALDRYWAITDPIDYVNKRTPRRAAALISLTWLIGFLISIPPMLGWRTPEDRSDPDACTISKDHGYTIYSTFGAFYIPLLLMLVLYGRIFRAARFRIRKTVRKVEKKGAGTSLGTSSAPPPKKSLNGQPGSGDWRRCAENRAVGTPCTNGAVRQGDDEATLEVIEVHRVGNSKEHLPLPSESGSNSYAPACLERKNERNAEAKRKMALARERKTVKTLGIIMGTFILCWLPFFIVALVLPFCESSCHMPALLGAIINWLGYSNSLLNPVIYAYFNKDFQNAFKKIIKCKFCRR

[8] = target: T1, 5-hydroxytryptamine receptor 3A (Cavia porcellus); assay: Agonist activity at 5HT3 receptor in voltage-stimulated guinea pig left atrium assessed as positive inotropic potency at 100 uM; type: functional, tissue-based; settings: Cardiac atrium
How it was run: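 Guinea pig left and right atria were hung in a 15 mL bath of PSS (pH 7.4, 95% O2-5% CO2, 35 °C) with ketanserin 1 µM. The right atrium beat spontaneously; the left was paced at 1 Hz. Cumulative doses (0.1-100 µM; DMSO ≤0.3%) were added after 45-60 min stabilization. Rate or isometric force was recorded. EC50 came from Probit analysis, n≥4. Intrinsic activity was taken relative to 5-HT.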

Chain of D(1A) dopamine receptor (P18901 whole entry): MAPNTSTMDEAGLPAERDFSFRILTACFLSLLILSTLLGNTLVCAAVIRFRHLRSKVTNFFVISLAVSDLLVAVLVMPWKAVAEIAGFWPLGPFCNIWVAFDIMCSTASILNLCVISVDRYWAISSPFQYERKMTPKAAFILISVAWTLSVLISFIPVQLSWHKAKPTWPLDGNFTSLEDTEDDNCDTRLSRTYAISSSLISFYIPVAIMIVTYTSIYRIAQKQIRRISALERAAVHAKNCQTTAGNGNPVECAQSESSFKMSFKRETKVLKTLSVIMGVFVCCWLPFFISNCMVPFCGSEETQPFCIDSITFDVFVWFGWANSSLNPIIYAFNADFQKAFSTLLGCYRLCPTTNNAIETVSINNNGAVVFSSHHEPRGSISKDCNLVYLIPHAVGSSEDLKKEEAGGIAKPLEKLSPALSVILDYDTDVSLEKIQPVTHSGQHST

For `N[C@@H](CN1CCN(c2nc3cc(F)ccc3n3cccc23)CC1)C(=O)O`, the Ki (D(1A) dopamine receptor) was over 10 µM, the Ki [1] was 5.69 µM and the pD2 [2] was “inactive”. It also gave a Ki [3] of over 10 µM, a Ki (D(2) dopamine receptor) of over 10 µM and a Ki [4] of over 10 µM. It also gave a Ki [5] of over 10 µM, a Ki [6] of 0.0028 µM and a Ki [7] of 0.446 µM. For the same molecule, the pD2 [8] was “inactive”.
`N/C(CN1CCN(c2nc3cc(F)ccc3n3cccc23)CC1)=N\O` was tested, and the Ki (D(1A) dopamine receptor) was over 10 µM, the Ki [1] was over 10 µM and the pD2 [2] was “inactive”. The Ki [3] was over 10 µM, the Ki (D(2) dopamine receptor) was over 10 µM and the Ki [4] was over 10 µM. It also gave a Ki [5] of over 10 µM, a Ki [6] of 0.0008 µM and a Ki [7] of over 10 µM. For the same molecule, the pD2 [8] was “inactive”.
